Tests used:
Format in all cases: functional
HL-60(TB) = assay: Growth inhibition of human HL-60(TB) cells at 10 uM after 48 hrs by coulter counter analysis; conditions: HL-60, 48 h, read-out: GI
Method in brief: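 Cells grown in RPMI 1640 with 10% FBS. Compound was dissolved in DMSO and diluted in PBS (under 1% DMSO final), then added in duplicate wells to culture at 6 × 10⁴ cells/ml. PBS/DMSO vehicle controls were included. Incubated at 37 °C, humidified 5% CO₂, for 48 h. Cells were diluted 10-fold in saline and Coulter-counted. Single-dose NCI-60 screen, read as percent growth inhibition.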

K562 = assay: Growth inhibition of human K562 cells at 10 uM after 48 hrs by coulter counter analysis; conditions: K562, 48 h, read-out: GI
Method in brief: (§1)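 Single-dose NCI 60-line panel screen of test compounds. Cells grown in RPMI 1640 with 10% FBS. Compounds dissolved in DMSO, then diluted in phosphate buffer saline (final DMSO below 1%). Wells run in duplicate at 6 × 10⁴ cells/ml. Controls held PBS and DMSO at matching dilutions. Incubation 48 h at 37 °C under humidified 5% CO2. Cells diluted tenfold in saline and counted by Coulter counter. Percent growth inhibition taken from mean-graph of treated-cell growth.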

MOLT-4 = assay: Growth inhibition of human MOLT4 cells at 10 uM after 48 hrs by coulter counter analysis; conditions: MOLT-4, 48 h, read-out: GI; method in brief: as §1
RPMI-8226 = assay: Growth inhibition of human RPMI8226 cells at 10 uM after 48 hrs by coulter counter analysis; conditions: RPMI-8226, 48 h, read-out: GI; method in brief: as §1
SR = assay: Growth inhibition of human SR cells at 10 uM after 48 hrs by coulter counter analysis; conditions: read-out: GI
Method in brief: (§2)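 Single-dose screen in the NCI 60 cell line panel. Cells grown in RPMI 1640 with 10% FBS. Compounds dissolved in DMSO and diluted in phosphate buffered saline, final DMSO under 1%. Duplicate wells seeded from culture at 6 × 10⁴ cells/ml. Incubated 48 h at 37 °C, humidified, 5% CO2. Cells diluted tenfold in saline and Coulter-counted. Percent growth inhibition computed against PBS/DMSO controls.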

A549 = assay: Growth inhibition of human A549/ATCC cells at 10 uM after 48 hrs by coulter counter analysis; conditions: A549, 48 h, read-out: GI; method in brief: as §1
HOP-92 = assay: Growth inhibition of human HOP92 cells at 10 uM after 48 hrs by coulter counter analysis; conditions: HOP-92, 48 h, read-out: GI; method in brief: as §1
NCI-H23 = assay: Growth inhibition of human NCI-H23 cells at 10 uM after 48 hrs by coulter counter analysis; conditions: NCI-H23, 48 h, read-out: GI; method in brief: as §1
NCI-H322M = assay: Growth inhibition of human NCI-H322M cells at 10 uM after 48 hrs by coulter counter analysis; conditions: read-out: GI; method in brief: as §1
NCI-H460 = assay: Growth inhibition of human NCI-H460 cells at 10 uM after 48 hrs by coulter counter analysis; conditions: NCI-H460, 48 h, read-out: GI; method in brief: as §1
HCC 2998 = assay: Growth inhibition of human HCC2998 cells at 10 uM after 48 hrs by coulter counter analysis; conditions: HCC 2998, 48 h, read-out: GI; method in brief: as §1
HCT-116 = assay: Growth inhibition of human HCT116 cells at 10 uM after 48 hrs by coulter counter analysis; conditions: HCT-116, 48 h, read-out: GI; method in brief: as §1
HCT-15 = assay: Growth inhibition of human HCT15 cells at 10 uM after 48 hrs by coulter counter analysis; conditions: HCT-15, 48 h, read-out: GI; method in brief: as §1
HT-29 = assay: Growth inhibition of human HT-29 cells at 10 uM after 48 hrs by coulter counter analysis; conditions: HT-29, 48 h, read-out: GI; method in brief: as §1
KM12 = assay: Growth inhibition of human KM12 cells at 10 uM after 48 hrs by coulter counter analysis; conditions: KM12, 48 h, read-out: GI; method in brief: as §1
SW-620 = assay: Growth inhibition of human SW620 cells at 10 uM after 48 hrs by coulter counter analysis; conditions: SW-620, 48 h, read-out: GI; method in brief: as §2
SF-295 = assay: Growth inhibition of human SF295 cells at 10 uM after 48 hrs by coulter counter analysis; conditions: SF-295, 48 h, read-out: GI; method in brief: as §1
SF-539 = assay: Growth inhibition of human SF539 cells at 10 uM after 48 hrs by coulter counter analysis; conditions: SF-539, 48 h, read-out: GI; method in brief: as §1
SNB-75 = assay: Growth inhibition of human SNB75 cells at 10 uM after 48 hrs by coulter counter analysis; conditions: SNB-75, 48 h, read-out: GI; method in brief: as §2
U-251 = assay: Growth inhibition of human U251 cells at 10 uM after 48 hrs by coulter counter analysis; conditions: U-251, 48 h, read-out: GI; method in brief: as §2
M14 = assay: Growth inhibition of human M14 cells at 10 uM after 48 hrs by coulter counter analysis; conditions: M14, 48 h, read-out: GI; method in brief: as §1
SK-MEL-2 = assay: Growth inhibition of human SK-MEL-2 cells at 10 uM after 48 hrs by coulter counter analysis; conditions: SK-MEL-2, 48 h, read-out: GI; method in brief: as §1
SK-MEL-5 = assay: Growth inhibition of human SK-MEL-5 cells at 10 uM after 48 hrs by coulter counter analysis; conditions: SK-MEL-5, 48 h, read-out: GI; method in brief: as §1
UACC-62 = assay: Growth inhibition of human UACC62 cells at 10 uM after 48 hrs by coulter counter analysis; conditions: UACC-62, 48 h, read-out: GI; method in brief: as §2
OVCAR-4 = assay: Growth inhibition of human OVCAR4 cells at 10 uM after 48 hrs by coulter counter analysis; conditions: OVCAR-4, 48 h, read-out: GI; method in brief: as §1
A498 = assay: Growth inhibition of human A498 cells at 10 uM after 48 hrs by coulter counter analysis; conditions: A498, 48 h, read-out: GI; method in brief: as §1
ACHN = assay: Growth inhibition of human ACHN cells at 10 uM after 48 hrs by coulter counter analysis; conditions: read-out: GI; method in brief: as §1
RXF 393 = assay: Growth inhibition of human RXF393 cells at 10 uM after 48 hrs by coulter counter analysis; conditions: RXF 393, 48 h, read-out: GI; method in brief: as §1
UO-31 = assay: Growth inhibition of human UO31 cells at 10 uM after 48 hrs by coulter counter analysis; conditions: UO-31, 48 h, read-out: GI; method in brief: as §2
PC-3 = assay: Growth inhibition of human PC3 cells at 10 uM after 48 hrs by coulter counter analysis; conditions: PC-3, 48 h, read-out: GI; method in brief: as §1
DU-145 = assay: Growth inhibition of human DU145 cells at 10 uM after 48 hrs by coulter counter analysis; conditions: DU-145, 48 h, read-out: GI; method in brief: as §1
MCF7 = assay: Growth inhibition of human MCF7 cells at 10 uM after 48 hrs by coulter counter analysis; conditions: MCF7, 48 h, read-out: GI; method in brief: as §1
T47D = assay: Growth inhibition of human T47D cells at 10 uM after 48 hrs by coulter counter analysis; conditions: read-out: GI; method in brief: as §2
CCRF-CEM = assay: Growth inhibition of human CCRF-CEM cells at 10 uM after 48 hrs by coulter counter analysis; conditions: read-out: GI; method in brief: as §1

| SMILES | inhibition of growth at 10 µM (HL-60(TB)) | inhibition of growth at 10 µM (K562) | inhibition of growth at 10 µM (MOLT-4) | inhibition of growth at 10 µM (RPMI-8226) | inhibition of growth at 10 µM (SR) | inhibition of growth at 10 µM (A549) | inhibition of growth at 10 µM (HOP-92) | inhibition of growth at 10 µM (NCI-H23) | inhibition of growth at 10 µM (NCI-H322M) | inhibition of growth at 10 µM (NCI-H460) | inhibition of growth at 10 µM (HCC 2998) | inhibition of growth at 10 µM (HCT-116) | inhibition of growth at 10 µM (HCT-15) | inhibition of growth at 10 µM (HT-29) | inhibition of growth at 10 µM (KM12) | inhibition of growth at 10 µM (SW-620) | inhibition of growth at 10 µM (SF-295) | inhibition of growth at 10 µM (SF-539) | inhibition of growth at 10 µM (SNB-75) | inhibition of growth at 10 µM (U-251) | further results |
| --- | --- | --- | --- | --- | --- | --- | --- | --- | --- | --- | --- | --- | --- | --- | --- | --- | --- | --- | --- | --- | --- |
| Cc1cnc(NC(=O)CCN2CCN(c3ccccc3)CC2)s1 | < 10% | < 10% | < 10% | < 10% | 14.3% | < 10% | < 10% | < 10% | < 10% | < 10% | < 10% | < 10% | < 10% | < 10% | < 10% | < 10% | < 10% | < 10% | < 10% | < 10% | inhibition of growth at 10 µM (M14): < 10%; inhibition of growth at 10 µM (SK-MEL-2): < 10%; inhibition of growth at 10 µM (SK-MEL-5): < 10%; inhibition of growth at 10 µM (UACC-62): < 10%; inhibition of growth at 10 µM (OVCAR-4): < 10%; inhibition of growth at 10 µM (A498): < 10%; inhibition of growth at 10 µM (ACHN): < 10%; inhibition of growth at 10 µM (RXF 393): < 10%; inhibition of growth at 10 µM (UO-31): 12.8%; inhibition of growth at 10 µM (PC-3): < 10%; inhibition of growth at 10 µM (DU-145): < 10%; inhibition of growth at 10 µM (MCF7): < 10%; inhibition of growth at 10 µM (T47D): < 10% |
| Cc1csc(NC(=O)C(C)N2CCN(c3ccccc3)CC2)n1 (configuration not stated) | < 10% | < 10% | < 10% | < 10% | < 10% | < 10% | < 10% | < 10% | < 10% | < 10% | < 10% | < 10% | < 10% | < 10% | < 10% | < 10% | < 10% | < 10% | 24% | < 10% | inhibition of growth at 10 µM (M14): < 10%; inhibition of growth at 10 µM (SK-MEL-2): < 10%; inhibition of growth at 10 µM (SK-MEL-5): < 10%; inhibition of growth at 10 µM (UACC-62): < 10%; inhibition of growth at 10 µM (OVCAR-4): < 10%; inhibition of growth at 10 µM (A498): < 10%; inhibition of growth at 10 µM (ACHN): < 10%; inhibition of growth at 10 µM (RXF 393): < 10%; inhibition of growth at 10 µM (UO-31): 17.9%; inhibition of growth at 10 µM (PC-3): < 10%; inhibition of growth at 10 µM (DU-145): < 10%; inhibition of growth at 10 µM (MCF7): < 10%; inhibition of growth at 10 µM (T47D): < 10%; inhibition of growth at 10 µM (CCRF-CEM): < 10% |

Reference: ChEMBL document CHEMBL2040727, “Substituted thiazoles VI. Synthesis and antitumor activity of new 2-acetamido- and 2 or 3-propanamido-thiazole analogs” (2012)
